According to the EternaBench riboswitch data:

Tested on: MS2 coat protein
Assay: apparent Kd, MS2 coat protein; higher = weaker binding; RNA-MaP array; FMN 200 µM where present
In short: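 Two titrations, one without ligand and one with constant ligand, were run with SNAP-549-labelled MS2 coat protein from 0.7 or 1.5 nM, doubling to 3 µM. The targets were designs transcribed by stalled E. coli RNA polymerase on Illumina sequencing-chip clusters, in 100 mM Tris-HCl pH 7.5, 80 mM KCl, 4 mM MgCl2, BSA, DTT, yeast tRNA and Tween-20. The apparent Kd is the median of filtered per-cluster binding-curve fits, with green signal normalised to red-channel RNA signal and control-cluster median Fmax.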

[1] = designed as: OFF switch for flavin mononucleotide, no ligand
[2] = ligand present: flavin mononucleotide, designed as: OFF switch for flavin mononucleotide
[3] = designed as: ON switch for flavin mononucleotide, no ligand
[4] = ligand present: flavin mononucleotide, designed as: ON switch for flavin mononucleotide

Sequence	apparent Kd [1]	apparent Kd [2]	apparent Kd [3]	apparent Kd [4]
CACGUACAUGAGGAUCACCCAUGUUAGGAUAUGCCGGGUAAGAGAAAACUAAAAAUCCGUAGAAGGGACGAAAC	34.1 nM	33.8 nM		
UUUUAACAUGAGGAUCACCCAUGUGAGGAUAUCGAAAUUUAUAUUUAUAUUUAUUAAUCGAGAAGGCACAUUUU	132 nM	162 nM		
GGUUGGCGAGGAUAUACAUGAGGAUCACCCAUGUGGUCCUGUGGCUGGUCAAAACUUUGUAGAAGGCGCGGGUC	83.1 nM	101 nM		
GGCAUAAUGUAGGAUAUCGUAUUGGAAACAAUACGAGAAGGGCAAACAUGAGGAUCACCCAUGUUCCUUAAGCC	18.5 nM	19 nM		
GGUGGACAUGAGGAUCACCCAUGUGAGGAUAUCGGCUAUCUACUCGCUGACGGCUGCUCGAGAAGGCACAUUGU	70.7 nM	107 nM		
AAAAGACAUGAGGAUCACCCAUGUCAAAACAUAGGAGGAUAUGUCUUGAAAAAAGACUUGACAGAAGGCCUUUGUC			17.9 nM	15.8 nM
UCUAUGUAGAUUCGUCAAUACAGUAAGGAUAUGAGAUACAUGAGGAUCACCCAUGUGCAUGUGGAUUAGAAGGUACAAUUAACU	83.7 nM	73.9 nM		
UGUUGUGAACAGAACAUGAGGAUCACCCAUGUGCACUCGUGUAAGGAUAUACAAUCGUAUGGAAAGUAGAAGGUACUAAUUAUG				120 nM
AAUAGGUUUCCCGGUGGUUAAUACAUGAGGAUCACCCAUGUCAAGGAUAUAGCCGUAUAACCAGGUUAGAAGGUGACUAAAUGA	67.5 nM	120 nM		
CCCGCCCGCCCGCACGCGGAGCGACGAGAAGGUACACAUGAGGAUCACCCAUGUCGAGUGGGAGGUAAGGAUAUUGGACGGCGG			106 nM	93.3 nM
CGCGGACAAGAGAAGGCCAGACCUCGGAACUUGAGGCACCGCUAGGCAUGGAGGAUAUCUUGACAUGAGGAUCACCCAUGUACA			86.3 nM	18.1 nM
UUUUUGUCAGGAUAUACGUAGUAGAACAAUAGUACUACUACGUAGAAGGGACAUGAGGAUCACCCAUGUUCCUC	14.8 nM	30.9 nM		
CUGUGACGGUGCGCAUGUGGACGGAGAAGGCAGACAUGAGGAUCACCCAUGUGAGCCUGCUAUUCUGAGGAUAUCCGUUCGCAC	31.8 nM	192 nM		
AGCUGACGAGGAUAUACAUGAGGAUCACCCAUGUUGGUUCAGCGACGAUAGUCGCAAUGUAGAAGGUGUCAGCU	126 nM	664 nM		
GUGGUUGUCGUAGGAUAUGUAGGAUAUUCCUACAUGAGGAUCACCCAUGUUCGCAUGGAAGAAGGACGGAAGGACGAUGACCAC			156 nM	129 nM
UCUGGAGGAAAACAGACGAAGUGGCCAGAAGGUGAAUGCCACAUGAGGAUCACCCAUGUUUCGAUCAAGGAUAUGGUUUCUCAC			185 nM	72.4 nM
AAGAUGCGGGUAGGAUAUGGAAAUUAAUAAAGACCAGAAGGACUGGUCACACAACAUGAGGAUCACCCAUGUGUGUGUUGUGAA	11.9 nM	10.4 nM		
GCUAGUAUUGCAGGAUAUUGUGAAUAAUUAUUUCAAGAAGGGCAUAACAUGAGGAUCACCCAUGUCUUCCUUUUGAAUACUAGC	6.95 nM	6.51 nM		
UUUUACAUAGGAUAUAGUUUCUUUUACAUGAGGAUCACCCAUGUCUCUCCUCUCUCUCUUCUAGAAGGAUGUUUCU	80.1 nM	72 nM		
CGCACUAUACAUGAGGAUCACCCAUGUUAUUAUGAGAUAGUCAGAAGGCAUUGUUUGUGAAAUUAUGAGGAUAUGAAUAGUGCG			146 nM	79.3 nM
CAUUAAUUCAUUAUAUUAAUUUUACAGGAUAUGUAACAUGAGGAUCACCCAUGUAUUCUAGGUUAACAGAAGGGUAUUGCUUGU	24.5 nM	21.3 nM		
GUGCAUUCGUAGAAGGGUGACAUGAGGAUCACCCAUGUGCGCUGGGCUCGGGAUGCAUCAGCGCCACAGGAUAUACGAAGCACC			117 nM	106 nM
GUAAAGUGAGGAUAUGCUGGAGGUGUAUUCUACGUGUCGAAACAUGAGGAUCACCCAUGUAGAAGGCACGGGCG	10.2 nM	13.1 nM		
UUUAAAGGCACAUGAGGAUCACCCAUGUCCGGUACUAACAGACAGGAUAUGCAAGAUCCACUCAUGCAGAAGGGUCUGGCUUUU			463 nM	79.7 nM
UCUCUUGGGCAAGGAUAUCCUGCGCGGUUCCGGUUCGUGUCUGUCACAUGAGGAUCACCCAUGUGGGAGAAGGUGCCUGCGGUU	17.7 nM	25.5 nM		
UAGGACUUCGUAGGAUAUGUAUUUGAUUUCUACAUGAGGAUCACCCAUGUUUGCAUUUUUUUUUGACAGAAGGACGUGGUCGAA			30.3 nM	17.3 nM
UACAGCUUGACAGGAUAUACAUGUCAGCGAAAGCUGACUAUCUUAAUAACAUGAGGAUCACCCAUGUAGAAGGGUCGAGCUGUA	16.8 nM	26.6 nM		
UUAACACAUGAGGAUCACCCAUGUUAGGAUAUUGUGGUGGGAACAACUGGGAAACGCACGAGAAGGGACACACA	35.7 nM	26.2 nM		
